Results gathered from unrelated publications.
Organism: Staphylococcus aureus
Read-out: microbial growth

| Compound | assay | test system | setting | MIC |
| --- | --- | --- | --- | --- |
| C/C(=C\C(=O)OCCCCCCCCC(=O)O)C[C@@H]1OC[C@H](C[C@@H]2O[C@H]2[C@@H](C)[C@H](C)O)[C@@H](O)[C@H]1O | – | BAA1556 MRSA | drug-resistant strain | > 8000 µM |
| O=C(Nc1cccc(-c2cc(C(=O)O)no2)c1)Nc1ccc(Cl)c(Cl)c1 | broth dilution | ATCC29213 | – | > 64 µg/mL |
| CCCCCCCCCCCCCCCC(=O)NS(=O)(=O)Oc1ccc(OC)cc1 | – | ATCC33591 MRSA | drug-resistant strain | > 200 µg/mL |
| CC(=O)O[C@H]1C[C@@]2(C)[C@@H](C[C@@H](O)[C@H]3[C@@]4(C)CC[C@@H](O)[C@@H](C)[C@@H]4CC[C@@]32C)/C1=C(\CCC=C(C)C)C(=O)O | – | ATCCBAA1721 | – | 8 µg/mL |
| CCOc1cc(-c2nc3ccccc3[nH]2)ccc1O | broth dilution | ATCC43300 MRSA | drug-resistant strain | 256 µg/mL |
| CC1C(=NOCc2cn(-c3ccccc3)nn2)CC(c2ccccc2)OC1c1ccccc1 (centres unmarked) | broth dilution | MTCC96 | 24 h | 25 µg/mL |
| O=[N+]([O-])c1ccc(-c2nc3cc(Cl)ccc3[nH]2)o1 | broth dilution | ATCC700699 MRSA | drug-resistant strain | 2 µg/mL |
| CN[C@H](CC(C)C)C(=O)N[C@H]1C(=O)N[C@@H](CC(N)=O)C(=O)N[C@H]2C(=O)N[C@H]3C(=O)N[C@H](C(=O)N[C@H](C(=O)O)c4cc(O)cc(O)c4-c4cc3ccc4O)[C@H](O)c3ccc(c(Cl)c3)Oc3cc2cc(c3O[C@@H]2O[C@H](CO)[C@@H](O)[C@H](O)[C@H]2O[C@H]2C[C@](C)(N)[C@H](O)[C@H](C)O2)Oc2ccc(cc2Cl)[C@H]1O | broth dilution | ATCC29213 | – | 1 µg/mL |
| CCCCCCCCCC(=O)N[C@@H](Cc1c[nH]c2ccccc12)C(=O)N[C@H](CC(N)=O)C(=O)N[C@@H](CC(=O)O)C(=O)N[C@@H]1C(=O)NCC(=O)N[C@@H](CCCN)C(=O)N[C@@H](CC(=O)O)C(=O)N[C@H](C)C(=O)N[C@@H](CC(=O)O)C(=O)NCC(=O)N[C@H](CO)C(=O)N[C@@H]([C@H](C)CC(=O)O)C(=O)N[C@@H](CC(=O)c2ccccc2N)C(=O)O[C@@H]1C | broth dilution | USA300 | drug-resistant strain | 0.5 µg/mL |
| COc1cccc(OC)c1C(=O)N[C@@H]1C(=O)N2[C@@H]1SC(C)(C)[C@@H]2C(=O)O | – | ATCCBAA1717 | drug-resistant strain, clinical isolate | > 64 µg/mL |
| Cc1ccc2nc(-c3ccc(Cl)cc3)[nH]c2c1 | broth dilution | ATCC43300 MRSA | drug-resistant strain | 512 µg/mL |
| CC(C)(C)c1cc(NC(=O)Nc2ccc(Oc3ccncc3)cc2)no1 | – | NCTC8325 | – | 100 µM |
| Clc1ccc(-c2nc3ccccc3[nH]2)c(Cl)c1 | broth dilution | ATCC43300 MRSA | drug-resistant strain | 256 µg/mL |
| CN[C@H](CC(C)C)C(=O)N[C@H]1C(=O)N[C@@H](CC(N)=O)C(=O)N[C@H]2C(=O)N[C@H]3C(=O)N[C@H](C(=O)N[C@H](C(=O)O)c4cc(O)cc(O)c4-c4cc3ccc4O)[C@H](O)c3ccc(c(Cl)c3)Oc3cc2cc(c3O[C@@H]2O[C@H](CO)[C@@H](O)[C@H](O)[C@H]2O[C@H]2C[C@](C)(N)[C@H](O)[C@H](C)O2)Oc2ccc(cc2Cl)[C@H]1O | – | NEWMAN | – | 1 µg/mL |
| Cc1ccc2nc(-c3ccc(Cl)cc3Cl)[nH]c2c1 | broth dilution | ATCC43300 MRSA | drug-resistant strain | 128 µg/mL |
| C[C@H]1COc2c(N3CCN(C)CC3)c(F)cc3c(=O)c(C(=O)O)cn1c23 | broth dilution | ATCC29213 | – | 0.125 µg/mL |
| Clc1ccc(-c2nc3ccccc3n2Cc2ccccc2)cc1 | broth dilution | ATCC43300 MRSA | drug-resistant strain | 256 µg/mL |
| COC(=O)c1cc(-c2cccc(NC(=O)NCc3ccccc3)c2)on1 | broth dilution | ATCC29213 | – | > 64 µg/mL |
| Clc1ccc(-c2nc3ccccc3n2Cc2ccccc2)cc1Cl | broth dilution | ATCC43300 MRSA | drug-resistant strain | 16 µg/mL |
| CC1=C(C(=O)O)N2C(=O)[C@@H](NC(=O)[C@H](N)C3=CCC=CC3)[C@H]2SC1 | – | USA300 | – | 128 µg/mL |
